ChEMBL document CHEMBL1629489, “Novel 6-[(hetero)arylamino]thieno[3,2-b]pyridines: synthesis and antitumoral activities” (2010)

How the values were obtained:
Assay type in all cases: functional
MCF7 = experiment: Growth inhibition of human MCF7 cells after 48 hrs by sulforhodamine B assay; settings: MCF7, 48 h
Procedure, shortened: (§1)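 Adherent cells in RPMI-1640 with 5% heat-inactivated FBS, 2 mM glutamine and penicillin/streptomycin at 37 °C and 5% CO₂. Plated at 1.5 × 10⁵ cells/mL (MCF-7) or 0.75 × 10⁵ cells/mL (A375-C5, NCI-H460), then incubated 24 h. Exposed 48 h to five serial dilutions from DMSO stocks (≤0.25% DMSO). SRB staining, absorbance at 492 nm. GI50 is the mean ± SEM of three independent duplicate experiments.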

[1] = Growth inhibition of human A375-C5 cells after 48 hrs by sulforhodamine B assay; settings: A375-C5, 48 h; procedure, shortened: as §1
NCI-H460 = experiment: Growth inhibition of human NCI-H460 cells after 48 hrs by sulforhodamine B assay; settings: NCI-H460, 48 h; procedure, shortened: as §1

**Q.** With `COC(=O)c1sc2cc(Nc3nc4ccccc4s3)cnc2c1N` as the compound, how does the GI50 (MCF7) read?
**A.** The GI50 was 6 µM.

**Q.** What about the GI50 [1] of the same compound?
**A.** The GI50 was 3.5 µM.

**Q.** And the GI50 (NCI-H460)?
**A.** Its GI50 is 6.4 µM.

**Q.** Which GI50 (MCF7) does the source give for `COC(=O)c1sc2cc(Nc3cc(OC)cc(OC)c3)cnc2c1N` here?
**A.** Its GI50 is > 150 µM.

**Q.** And the GI50 [1]?
**A.** The GI50 was > 150 µM.

**Q.** What about the GI50 (NCI-H460) of the same compound?
**A.** The GI50 was > 150 µM.

**Q.** With `COC(=O)c1sc2cc(Nc3ccc(F)cc3Br)cnc2c1N` as the compound, how does the GI50 (MCF7) read?
**A.** The GI50 was 28.9 µM.

**Q.** What about the GI50 [1] of the same compound?
**A.** Its GI50 is 34 µM.

**Q.** And the GI50 (NCI-H460)?
**A.** The GI50 was 31.3 µM.

**Q.** Which GI50 (MCF7) does the source give for `COC(=O)c1sc2cc(Nc3ncccn3)cnc2c1N` here?
**A.** The GI50 was > 150 µM.

**Q.** And the GI50 [1]?
**A.** The GI50 was > 150 µM.

**Q.** And the GI50 (NCI-H460)?
**A.** Its GI50 is > 150 µM.

**Q.** For `COC(=O)c1sc2cc(Nc3ccc4[nH]ccc4c3)cnc2c1N`, which GI50 (MCF7) is on record?
**A.** The GI50 was 18.1 µM.

**Q.** What about the GI50 [1] of the same compound?
**A.** The GI50 was 17.3 µM.

**Q.** And the GI50 (NCI-H460)?
**A.** The GI50 was 15.8 µM.

**Q.** For `COc1cccc2c1C(=O)c1c(O)c3c(c(O)c1C2=O)C[C@@](O)(C(=O)CO)C[C@@H]3O[C@H]1C[C@H](N)[C@H](O)[C@H](C)O1` [DOXORUBICIN], which GI50 (MCF7) is on record?
**A.** The GI50 was 0.0433 µM.

**Q.** And the GI50 [1]?
**A.** The GI50 was 0.13 µM.

**Q.** What about the GI50 (NCI-H460) of the same compound?
**A.** Its GI50 is 0.0356 µM.

**Q.** Which GI50 (MCF7) does the source give for `COC(=O)c1sc2cc(Nc3ccccc3Br)cnc2c1N` here?
**A.** The GI50 was 28.9 µM.

**Q.** And the GI50 [1]?
**A.** The GI50 was 34.1 µM.

**Q.** And the GI50 (NCI-H460)?
**A.** The GI50 was 30.9 µM.

**Q.** With `COC(=O)c1sc2cc(Nc3cc(OC)ccc3Cl)cnc2c1N` as the compound, how does the GI50 (MCF7) read?
**A.** Its GI50 is 22.1 µM.

**Q.** What about the GI50 [1] of the same compound?
**A.** Its GI50 is 25.8 µM.

**Q.** And the GI50 (NCI-H460)?
**A.** The GI50 was 21.7 µM.

**Q.** With `COC(=O)c1sc2cc(Nc3ccc(OC)cc3OC)cnc2c1N` as the compound, how does the GI50 (MCF7) read?
**A.** The GI50 was 26.3 µM.

**Q.** What about the GI50 [1] of the same compound?
**A.** The GI50 was 27.3 µM.

**Q.** And the GI50 (NCI-H460)?
**A.** The GI50 was 26.3 µM.

**Q.** With `COC(=O)c1sc2cc(Nc3cccnc3)cnc2c1N` as the compound, how does the GI50 (MCF7) read?
**A.** Its GI50 is 82.4 µM.

**Q.** And the GI50 [1]?
**A.** The GI50 was > 150 µM.

**Q.** What about the GI50 (NCI-H460) of the same compound?
**A.** Its GI50 is 49.4 µM.

**Q.** Which results are given for `COC(=O)c1sc2cc(Nc3ccc(OC)cc3)cnc2c1N`?
**A.** GI50 (MCF7): 124 µM; GI50 [1]: > 150 µM; GI50 (NCI-H460): 95 µM

**Q.** Which results are given for `COC(=O)c1sc2cc(Nc3ccccn3)cnc2c1N`?
**A.** GI50 (MCF7): > 150 µM; GI50 [1]: > 150 µM; GI50 (NCI-H460): > 150 µM

**Q.** Which results are given for `COC(=O)c1sc2cc(Nc3nccc4ccccc34)cnc2c1N`?
**A.** GI50 (MCF7): > 150 µM; GI50 [1]: > 150 µM; GI50 (NCI-H460): > 150 µM

**Q.** With `COC(=O)c1sc2cc(Nc3ccc(OC)c(OC)c3)cnc2c1N` as the compound, how does the GI50 (MCF7) read?
**A.** Its GI50 is 30 µM.

**Q.** What about the GI50 [1] of the same compound?
**A.** The GI50 was 26.3 µM.

**Q.** What about the GI50 (NCI-H460) of the same compound?
**A.** Its GI50 is 26.2 µM.
